Test results from ChEMBL document CHEMBL3232807, “Genomics-guided discovery of endophenazines from Kitasatospora sp. HKI 714” (2014).
Converted amounts (≈) assume the structure as drawn.

How the values were obtained:
Type in all cases: functional
[1] = system: Mycolicibacterium fortuitum; assay: Antimicrobial activity against Mycobacterium fortuitum IMET 10667 by broth dilution method
How it was run: (§1)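 MIC was determined by broth dilution following the NCCLS standard method.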

[2] = system: Staphylococcus aureus; assay: Antimicrobial activity against methicillin-resistant Staphylococcus aureus SG 511 by broth dilution method
How it was run: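 MIC was determined by broth dilution following NCCLS guidelines, using S. aureus SG 511 (MRSA).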

[3] = system: Mycolicibacterium aurum; assay: Antimicrobial activity against Mycobacterium aurum SB 66 by broth dilution method; how it was run: as §1
[4] = system: Mycolicibacterium vaccae; assay: Antimicrobial activity against Mycobacterium vaccae IMET 10670 by broth dilution method; how it was run: as §1
[5] = system: Mycolicibacterium smegmatis; assay: Antimicrobial activity against Mycobacterium smegmatis SG 987 by broth dilution method; how it was run: as §1
[6] = system: Mycobacterium tuberculosis; assay: Antimicrobial activity against Mycobacterium tuberculosis by BACTEC radiometric assay
[7] = system: Mycobacterium avium complex sp.; assay: Antimicrobial activity against Mycobacterium avium complex by BACTEC radiometric assay

SMILES	MIC [1] [µg/mL]	MIC [2] [µg/mL]	MIC [3] [µg/mL]	MIC [4] [µg/mL]	MIC [5] [µg/mL]	MIC [6] [µg/mL]	MIC [7] [µg/mL]
O=C(O)c1cccc2nc3ccccc3nc12 [PHENAZINE-1-CARBOXYLIC ACID]	50 (≈ 223 µM)	100 (≈ 446 µM)	50 (≈ 223 µM)	25 (≈ 111 µM)	50 (≈ 223 µM)		
CC(C)/N=c1\cc2n(-c3ccc(Cl)cc3)c3ccccc3nc-2cc1Nc1ccc(Cl)cc1 [CLOFAZIMINE]						0.12 (≈ 0.253 µM)	0.12 (≈ 0.253 µM)
CC(C)(O)/C=C/c1cccc2nc3cccc(C(=O)O)c3nc12	25 (≈ 81.1 µM)	100 (≈ 324 µM)	25 (≈ 81.1 µM)	25 (≈ 81.1 µM)	50 (≈ 162 µM)		
C/C(=C\Cc1cccc2nc3cccc(C(=O)O)c3nc12)CO	25 (≈ 81.1 µM)	100 (≈ 324 µM)	25 (≈ 81.1 µM)	25 (≈ 81.1 µM)	50 (≈ 162 µM)		
O=C(O)c1cccc2c1Nc1ccccc1N2C(=O)CO	50 (≈ 176 µM)	100 (≈ 352 µM)	50 (≈ 176 µM)	25 (≈ 87.9 µM)	50 (≈ 176 µM)		
O=C(O)c1cn(C2CC2)c2cc(N3CCNCC3)c(F)cc2c1=O [CIPROFLOXACIN]	0.1 (≈ 0.302 µM)	12.5 (≈ 37.7 µM)	0.1 (≈ 0.302 µM)	0.1 (≈ 0.302 µM)	0.78 (≈ 2.35 µM)		
